# Data reported in the RNAGym collection of RNA variant scans (doi:10.1002/anie.201605470).
# B1: Osa-1-4 twister ribozyme (parent)
# chain: CCGCCUAACACUGCCAAUGCCGGUCCCAAGCCCGGAUAAAAGUGGAGGGGGCGG
# Variants of: B1
# Assay: self-cleavage, relative activity (ratio to wild type); higher = more cleavage; co-transcriptional
# Outline: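 A DNA template for a 54-nucleotide Oryza sativa twister ribozyme was synthesised with 97 % wild-type base and 1 % of each other base at the 48 positions downstream of the cleavage site. It was transcribed in vitro for 2 h at 37 °C, allowing co-transcriptional self-cleavage, then reverse-transcribed with a template-switching oligonucleotide, PCR-amplified and deep-sequenced. Cleavage status was scored from reads with or without upstream sequence. Relative activity is fraction cleaved normalised to wild type.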
row,Variant,self-cleavage
1,CCGCCUAACACUGCCAAUGCCGGUCCCAAGCCCGGAUAAAAUUGGAGGGGGCCG [G42U G53C],0.05
2,CCGCCUAACACUGCCAAUGCCGGUCCCAAGCCCGGAUAAAAUUGGAGGGGGCUG [G42U G53U],0.08
3,CCGCCUAACACUGCCAAUGCCGGUCCCAAGCCCGGAUAAAAUUGGAGGGGGCGA [G42U G54A],0.14
4,CCGCCUAACACUGCCAAUGCCGGUCCCAAGCCCGGAUAAAAUUGGAGGGGGCGC [G42U G54C],0.15
5,CCGCCUAACACUGCCAAUGCCGGUCCCAAGCCCGGAUAAAAUUGGAGGGGGCGU [G42U G54U],0.37
6,CCGCCUAACACAGCCAAUGCCGGUCCCAAGCCCGGAUAAAAUUGGAGGGGGCGG [G42U U12A],0.06
7,CCGCCUAACACCGCCAAUGCCGGUCCCAAGCCCGGAUAAAAUUGGAGGGGGCGG [G42U U12C],0.05
8,CCGCCUAACACGGCCAAUGCCGGUCCCAAGCCCGGAUAAAAUUGGAGGGGGCGG [G42U U12G],0.06
9,CCGCCUAACACUGCCAAAGCCGGUCCCAAGCCCGGAUAAAAUUGGAGGGGGCGG [G42U U18A],0.29
10,CCGCCUAACACUGCCAACGCCGGUCCCAAGCCCGGAUAAAAUUGGAGGGGGCGG [G42U U18C],0.23
11,CCGCCUAACACUGCCAAGGCCGGUCCCAAGCCCGGAUAAAAUUGGAGGGGGCGG [G42U U18G],0.28
12,CCGCCUAACACUGCCAAUGCCGGACCCAAGCCCGGAUAAAAUUGGAGGGGGCGG [G42U U24A],0.03
13,CCGCCUAACACUGCCAAUGCCGGCCCCAAGCCCGGAUAAAAUUGGAGGGGGCGG [G42U U24C],0.03
14,CCGCCUAACACUGCCAAUGCCGGGCCCAAGCCCGGAUAAAAUUGGAGGGGGCGG [G42U U24G],0.02
15,CCGCCUAACACUGCCAAUGCCGGUCCCAAGCCCGGAAAAAAUUGGAGGGGGCGG [G42U U37A],0.09
16,CCGCCUAACACUGCCAAUGCCGGUCCCAAGCCCGGACAAAAUUGGAGGGGGCGG [G42U U37C],0.11
17,CCGCCUAACACUGCCAAUGCCGGUCCCAAGCCCGGAGAAAAUUGGAGGGGGCGG [G42U U37G],0.15
18,CCGCCUAACACUGCCAAUGCCGGUCCCAAGCCCGGAUAAAAUAGGAGGGGGCGG [G42U U43A],0.08
19,CCGCCUAACACUGCCAAUGCCGGUCCCAAGCCCGGAUAAAAUCGGAGGGGGCGG [G42U U43C],0.09
20,CCGCCUAACACUGCCAAUGCCGGUCCCAAGCCCGGAUAAAAUGGGAGGGGGCGG [G42U U43G],0.09
21,CCGCCUAACACUGCCAAUGCCGGUCCCAAGCCCGGAUAAAAGAGGAGGGGGCGG [U43A],0.93
22,CCGCCUAACACUGCCAAUGCCGGUCCCAAGCCCGGAUAAAAGCGGAGGGGGCGG [U43C],0.64
23,CCGCCUAACACUGCCAAUGCCGGUCCCAAGCCCGGAUAAAAGGGGAGGGGGCGG [U43G],0.67
24,CCGCCUAACACUGCCAAUGCCGGUCCCAAGCCCGGAUAAAAGUAGAGGGGGCGG [G44A],0.97
25,CCGCCUAACACUGCCAAUGCCGGUCCCAAGCCCGGAUAAAAGUAAAGGGGGCGG [G44A G45A],0.16

row,Variant,self-cleavage
1,CCGCCUAACACUGCCAAUGCCGGUCCCAAGCCCGGAUAAAAGUACAGGGGGCGG [G44A G45C],0.07
2,CCGCCUAACACUGCCAAUGCCGGUCCCAAGCCCGGAUAAAAGUAUAGGGGGCGG [G44A G45U],0.07
3,CCGCCUAACACUGCCAAUGCCGGUCCCAAGCCCGGAUAAAAGUAGAAGGGGCGG [G44A G47A],0.13
4,CCGCCUAACACUGCCAAUGCCGGUCCCAAGCCCGGAUAAAAGUAGACGGGGCGG [G44A G47C],0.09
5,CCGCCUAACACUGCCAAUGCCGGUCCCAAGCCCGGAUAAAAGUAGAUGGGGCGG [G44A G47U],0.12
6,CCGCCUAACACUGCCAAUGCCGGUCCCAAGCCCGGAUAAAAGUAGAGAGGGCGG [G44A G48A],0.07
7,CCGCCUAACACUGCCAAUGCCGGUCCCAAGCCCGGAUAAAAGUAGAGCGGGCGG [G44A G48C],0.06
8,CCGCCUAACACUGCCAAUGCCGGUCCCAAGCCCGGAUAAAAGUAGAGUGGGCGG [G44A G48U],0.06
9,CCGCCUAACACUGCCAAUGCCGGUCCCAAGCCCGGAUAAAAGUAGAGGAGGCGG [G44A G49A],0.07
10,CCGCCUAACACUGCCAAUGCCGGUCCCAAGCCCGGAUAAAAGUAGAGGCGGCGG [G44A G49C],0.06
11,CCGCCUAACACUGCCAAUGCCGGUCCCAAGCCCGGAUAAAAGUAGAGGUGGCGG [G44A G49U],0.07
12,CCGCCUAACACUGCCAAUGCCGGUCCCAAGCCCGGAUAAAAGUAGAGGGAGCGG [G44A G50A],0.71
13,CCGCCUAACACUGCCAAUGCCGGUCCCAAGCCCGGAUAAAAGUAGAGGGCGCGG [G44A G50C],0.91
14,CCGCCUAACACUGCCAAUGCCGGUCCCAAGCCCGGAUAAAAGUAGAGGGUGCGG [G44A G50U],0.97
15,CCGCCUAACACUGCCAAUGCCGGUCCCAAGCCCGGAUAAAAGUAGAGGGGACGG [G44A G51A],0.79
16,CCGCCUAACACUGCCAAUGCCGGUCCCAAGCCCGGAUAAAAGUAGAGGGGCCGG [G44A G51C],0.08
17,CCGCCUAACACUGCCAAUGCCGGUCCCAAGCCCGGAUAAAAGUAGAGGGGUCGG [G44A G51U],0.28
18,CCGCCUAACACUGCCAAUGCCGGUCCCAAGCCCGGAUAAAAGUAGAGGGGGCAG [G44A G53A],0.83
19,CCGCCUAACACUGCCAAUGCCGGUCCCAAGCCCGGAUAAAAGUAGAGGGGGCCG [G44A G53C],0.1
20,CCGCCUAACACUGCCAAUGCCGGUCCCAAGCCCGGAUAAAAGUAGAGGGGGCUG [G44A G53U],0.47
21,CCGCCUAACACUGCCAAUGCCGGUCCCAAGCCCGGAUAAAAGUAGAGGGGGCGA [G44A G54A],0.92
22,CCGCCUAACACUGCCAAUGCCGGUCCCAAGCCCGGAUAAAAGUAGAGGGGGCGC [G44A G54C],0.93
23,CCGCCUAACACUGCCAAUGCCGGUCCCAAGCCCGGAUAAAAGUAGAGGGGGCGU [G44A G54U],0.94
24,CCGCCUAACACAGCCAAUGCCGGUCCCAAGCCCGGAUAAAAGUAGAGGGGGCGG [G44A U12A],0.65
